Reference: ChEMBL document CHEMBL1126267, “A novel synthesis and potent antiinflammatory activity of 4-hydroxy-2(1H)-oxo-1-phenyl-1,8-naphthyridine-3-carboxamides” (1992)

What was measured:
Assay type in all cases: functional
Details in all cases: route oral
[1] = test system: Rattus norvegicus; experiment: Inhibition of carrageenan-induced rat's paw edema (CPE) after peroral administration of 100 mg/kg dose.
Outline: (§1)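 Male Wistar rats (about 150 g) were dosed orally with compound suspended in 5% arabic gum, 1 h before a subplantar hind-paw injection of 0.1 mL saline. The irritant was 1% zymosan for 33 or 1% λ-carrageenin for 34. Paw volume was measured by plethysmograph before dosing and at 4 h (zymosan) or 3 h (carrageenin). Swelling is relative to initial volume, as mean ± SEM. % inhibition is versus the control group's mean swelling.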

[2] = test system: Rattus norvegicus; experiment: Compound was tested for the inhibition of rat reversed passive Arthus pleurisy after peroral administration of 100 mg/kg dose at 0.42 mL of exudate volume with 0.52 mL of control (injected intrapleurally)
Outline: (§2)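 Male Wistar rats (about 250 g) were given compound orally before the antiserum. Under ether anesthesia, 0.2 mL rabbit anti-egg albumin antiserum was injected intrapleurally. After 30 min, egg albumin (15 mg/100 g body weight in 0.1 mL saline) was given iv. Rats were killed 4.5 h later and the thoracic cavity was rinsed with 5 mL saline. Exudate volume and infiltrated cell number were measured, with inhibition % versus controls as mean ± SEM.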

[3] = test system: Rattus norvegicus; experiment: Antiinflammatory activity on Carrageenan rat's paw edema(CPE) after peroral administration of 100 mg/kg dose with control swelling of 64.2%
[4] = test system: Rattus norvegicus; experiment: Antiinflammatory activity on Zymosan-induced rat's paw edema(ZPE) after peroral administration of 100 mg/kg dose with control swelling of 72.9%
Outline: (§3)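 Male Wistar rats weighing about 150 g were dosed orally with compound suspended in 5% arabic gum. 1 h later, 1% zymosan in 0.1 mL saline was injected subplantarly into the hind paw. Paw volume was measured by plethysmograph before dosing and 4 h after zymosan, with edema as the volume difference. Inhibition % was derived from mean swelling versus the control group.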

[5] = test system: Rattus norvegicus; experiment: Compound was tested for the inhibition of rat reversed passive Arthus pleurisy after peroral administration of 100 mg/kg dose at 2.23*10e6 no of cells with 2.28*10er cells of control; outline: as §2
[6] = test system: Rattus norvegicus; experiment: Inhibition of Zymosan-induced rat's paw edema(ZPE) after peroral administration of 100 mg/kg dose.; outline: as §1
[7] = test system: Rattus norvegicus; experiment: Antiinflammatory activity on Carrageenan rat's paw edema(CPE) after peroral administration of 100 mg/kg dose with control swelling of 68.1%
[8] = test system: Rattus norvegicus; experiment: Antiinflammatory activity on Zymosan-induced rat's paw edema(ZPE) after peroral administration of 100 mg/kg dose with control swelling of 62.8%; outline: as §3
[9] = test system: Rattus norvegicus; experiment: Compound was tested for the inhibition of rat reversed passive Arthus pleurisy after peroral administration of 100 mg/kg dose at 0.63 mL of exudate volume with 0.84 mL of control (injected intrapleurally); outline: as §2
[10] = test system: Rattus norvegicus; experiment: Compound was tested for the inhibition of rat reversed passive Arthus pleurisy after peroral administration of 100 mg/kg dose at 4.63*10e6 no of cells with 5.72*10e6 cells of control
Outline: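 Male Wistar rats (about 250 g) under ether received 0.2 mL rabbit anti-egg-albumin antiserum intrapleurally. Thirty min later they got 15 mg EA/100 g body weight in 0.1 mL saline iv. Compounds were given orally beforehand. Rats were killed 4.5 h after induction and the thoracic cavity rinsed with 5 mL saline. Exudate volume and infiltrated cell count were read as mean ± SE. % inhibition is versus control.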

[11] = test system: Rattus norvegicus; experiment: Antiinflammatory activity on Zymosan-induced rat's paw edema(ZPE) after peroral administration of 100 mg/kg dose with control swelling of 71.7%; outline: as §3
[12] = test system: Rattus norvegicus; experiment: Compound was tested for the inhibition of rat reversed passive Arthus pleurisy after peroral administration of 100 mg/kg dose at 1.69*10e6 no of cells with 2.17*10e6 cells of control; outline: as §2
[13] = test system: Rattus norvegicus; experiment: Compound was tested for the inhibition of rat reversed passive Arthus pleurisy after peroral administration of 100 mg/kg dose at 0.33 mL of exudate volume with 0.46 mL of control (injected intrapleurally); outline: as §2
[14] = test system: Rattus norvegicus; experiment: Antiinflammatory activity on Carrageenan rat's paw edema(CPE) after peroral administration of 100 mg/kg dose with control swelling of 81.0%
[15] = test system: Rattus norvegicus; experiment: Antiinflammatory activity on Zymosan-induced rat's paw edema(ZPE) after peroral administration of 100 mg/kg dose with control swelling of 52.2%; outline: as §3
[16] = test system: Rattus norvegicus; experiment: Antiinflammatory activity on Carrageenan rat's paw edema(CPE) after peroral administration of 100 mg/kg dose with control swelling of 73.7%

Compound	inhibition in vivo at 100 mg/kg [1]	Swelling [3]	Swelling [4]	inhibition in vivo at 100 mg/kg [6]	further results
CNC(=O)c1c(O)c2cccnc2n(-c2ccccc2)c1=O	21%	50.7%	65.9%	9.6%	inhibition in vivo at 100 mg/kg [2]: 22.3%; inhibition in vivo at 100 mg/kg [5]: 3.2%
COc1cccc(NC(=O)c2c(O)c3cccnc3n(-c3ccccc3)c2=O)c1	20.7%			5.7%	Swelling [7]: 54%; Swelling [8]: 59.2%; inhibition in vivo at 100 mg/kg [9]: 26.9%; inhibition in vivo at 100 mg/kg [10]: 22.1%
O=C(Nc1ccccn1)c1c(O)c2cccnc2n(-c2ccccc2)c1=O	14.6%	54.8%		-13.5%	Swelling [11]: 81.4%
O=C(NC1CCN(Cc2ccccc2)CC1)c1c(O)c2cccnc2n(-c2ccccc2)c1=O	1.2%			1.7%	inhibition in vivo at 100 mg/kg [12]: 22.1%; inhibition in vivo at 100 mg/kg [13]: 32.4%; Swelling [14]: 80.8%; Swelling [15]: 51.3%
Nc1ccc(NC(=O)c2c(O)c3cccnc3n(-c3ccccc3)c2=O)cc1	0%		76.9%	-5.5%	Swelling [16]: 79%
